Values after ≈ are worked out from the molar mass of the structure shown.
Legend:
[1] = target: Methionine aminopeptidase 2 (Homo sapiens, UniProt P50579); experiment: Inhibition of methionine aminopeptidase 2
KB = experiment: Cytotoxicity against human KB cells; assay type: functional, cell-based
HCT-116 [2] = experiment: Cytotoxicity against human HCT116 xenografted in SCID mouse at 12.3 mg/kg/day, iv administered as bolus dose from 3 days after tumor implantation for 5 days measured on day 9 relative to control; assay type: functional
In short: (§1)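 SCID mice implanted with HCT-116 tumour cells, dosed iv as a bolus daily for 5 days starting 3 days after inoculation and followed to day 30. Tumour response read as %T/C against untreated controls; body weights tracked over the 30 days and compared with untreated controls.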

HCT-116 [3] = experiment: Cytotoxicity against human HCT116 xenografted in SCID mouse at 25 mg/kg/day, iv administered as bolus dose from 3 days after tumor implantation for 5 days measured on day 11 relative to control; assay type: functional; in short: as §1
Mus musculus [4] = experiment: Toxicity in human HCT116 xenografted SCID mouse assessed as increase in body weight at 12.3 mg/kg/day, iv administered as bolus dose from 3 days after tumor implantation for 5 days measured after 30 days; assay type: organism-based; design: route intravenous; details: in vivo, 720 h; in short: as §1
Mus musculus [5] = experiment: Toxicity in human HCT116 xenografted SCID mouse assessed as increase in body weight at 25 mg/kg/day, iv administered as bolus dose from 3 days after tumor implantation for 5 days measured after 30 days; assay type: organism-based; design: route intravenous; details: in vivo, 720 h; in short: as §1
MDA-MB-435 = experiment: Cytotoxicity against human MDA-MB-435 cells; assay type: functional, cell-based; details: for CC50: read-out: LC50 (the source's name)
[6] = target: Methionine aminopeptidase 1 (Homo sapiens, UniProt P53582); experiment: Inhibition of methionine aminopeptidase 1
HCT-116 [7] = experiment: Cytotoxicity against human HCT116 cells assessed as cell kill at >=20 pg/mL after 168 hrs by clonogenic assay; assay type: functional
In short: (§2)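 Clonogenic dose-response on HCT-116 cells with exposures of 2, 24 and 168 h; the value is the concentration giving 90% cell kill at each exposure time.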

[8] = Toxicity in SCID mouse assessed as maximum tolerated dose; assay type: organism-based; details: in vivo
Mus musculus [9] = experiment: Toxicity in human HCT116 xenografted SCID mouse at 125 ug/mouse dosed as bolus dose after 23 days; assay type: organism-based; details: in vivo, 552 h
In short: (§3)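 Bolus injection into SCID mice bearing HCT-116 tumours at 125, 62 or 31 μg/mouse; tumour growth read as %T/C against controls at 23 days.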

HCT-116 [10] = experiment: Anticancer activity against human HCT116 xenografted in SCID mouse at 62 ug/mouse dosed as bolus dose after 23 days relative to control; assay type: functional; in short: as §3
HCT-116 [11] = experiment: Anticancer activity against human HCT116 xenografted in SCID mouse at 31 ug/mouse dosed as bolus dose after 23 days relative to control; assay type: functional; in short: as §3
MCF7 = experiment: Growth inhibition of human MCF7 cells; assay type: functional
PC-3 = experiment: Cytotoxicity against human PC3 cells; assay type: functional, cell-based
HCT-116 [12] = experiment: Cytotoxicity against human HCT116 cells assessed as cell kill at >=3 ng/mL after 2 hrs by clonogenic assay; assay type: functional; in short: as §2
HCT-116 [13] = experiment: Cytotoxicity against human HCT116 cells assessed as cell kill at >=2 ng/mL after 24 hrs by clonogenic assay; assay type: functional; in short: as §2
HCT-116 [14] = experiment: Cytotoxicity against human HCT116 cells; assay type: functional, cell-based
In short: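 HCT-116 cells in liquid culture; IC50 from two determinations, reported as their median.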

HCT-116 [15] = experiment: Cytotoxicity against human HCT116 cells after 2 hrs by clonogenic assay; assay type: functional; in short: as §2
HCT-116 [16] = experiment: Cytotoxicity against human HCT116 cells after 24 hrs by clonogenic assay; assay type: functional; in short: as §2

Sequence of Methionine aminopeptidase 2 (P50579 whole entry): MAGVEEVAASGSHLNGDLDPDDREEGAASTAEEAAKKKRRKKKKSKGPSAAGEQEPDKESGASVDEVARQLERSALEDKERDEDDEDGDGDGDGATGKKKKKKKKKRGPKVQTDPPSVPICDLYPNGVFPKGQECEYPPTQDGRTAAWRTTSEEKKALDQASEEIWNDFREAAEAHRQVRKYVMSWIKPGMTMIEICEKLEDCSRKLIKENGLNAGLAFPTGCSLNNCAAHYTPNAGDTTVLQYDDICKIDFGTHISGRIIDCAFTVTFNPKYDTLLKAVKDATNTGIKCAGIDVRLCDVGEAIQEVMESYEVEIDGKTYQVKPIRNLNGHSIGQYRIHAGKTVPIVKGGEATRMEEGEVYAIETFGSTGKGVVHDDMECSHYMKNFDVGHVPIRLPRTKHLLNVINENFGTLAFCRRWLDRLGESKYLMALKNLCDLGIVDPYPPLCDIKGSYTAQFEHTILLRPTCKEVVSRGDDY

`CC(C)(C)OC(=O)Nc1cccnc1C(=O)Nc1nccs1` gave an IC50 [1] of over 300000 nM.

Work on `CCC(C)CCCCCCCCCCC(=O)O[C@H]1CC[C@H](NC(=O)[C@H](OC)[C@H](O)[C@@H](O)[C@H](O)/C=C/C(C)C)C(=O)N(C)C1` (some centres not stated) [BENGAMIDE O] yielded an IC50 [1] of over 50000 nM.

`C=C1C[C@H](C)C[C@@H]2CC=C[C@@H](C/C=C\C(=O)O[C@H]([C@@H](O)/C=C/[C@@H]3CC(C)=CCO3)C[C@@H]3O[C@H]3[C@@H](O)C1)O2` [FIJIANOLIDE B] gave an IC50 (KB) of 29 nM, a T/C (HCT-116 [2]) of 80% and a T/C (HCT-116 [3]) of 11%. For the same compound, the Activity (Mus musculus [4]) was “Non-toxic”, the Activity (Mus musculus [5]) was “Non-toxic” and the IC50 (MDA-MB-435) was 2 nM. For the same compound, the CC50 (MDA-MB-435) was 7 nM.

For `CO[C@@H]1[C@H](OC(=O)/C=C/C=C/C=C/C=C/C(=O)O)CC[C@]2(CO2)[C@H]1[C@@]1(C)O[C@@H]1CC=C(C)C` [FUMAGILLIN], the IC50 [6] was “Not Active” and the IC50 [1] was 30 nM.

With `C=C(C)C[C@H](OC)[C@H](O)C(=O)N[C@@H](OC)C1C[C@@H](O)C(C)(C)[C@@H](C[C@H](O)[C@@H](C)[C@@H]2Cc3c(C)c(O)cc(O)c3C(=O)O2)O1` (some centres not stated) [IRCINIASTATIN] the Activity (HCT-116 [7]) was 90%, the MTD [8] was 0.125 mg/kg and the Activity (Mus musculus [9]) was “Toxic”. For the same compound, the T/C (HCT-116 [10]) was 75%, the T/C (HCT-116 [11]) was 86% and the GI50 (MCF7) was 5.2 nM. It also gave a CC50 (MDA-MB-435) of under 2.5 nM, an IC50 (PC-3) of 1 nM and an Activity (HCT-116 [12]) of 90%. For the same compound, the Activity (HCT-116 [13]) was 90%.

`C=CC/C=C\Cc1csc(C(C)(C)[C@H](O)C/C=C\C(=C)CCNC(=O)OC)n1` [MYCOTHIAZOLE] showed an MTD [8] of 3 mg/kg, an IC50 (HCT-116 [14]) of 1.5 ng/mL (≈ 3.71 nM) and an Activity (HCT-116 [15]) of over 10 µg/mL. The Activity (HCT-116 [16]) was over 10 µg/mL.

In the case of `CO[C@@H]1[C@H](OC(=O)NC(=O)CCl)CC[C@]2(CO2)[C@H]1[C@@]1(C)O[C@@H]1CC=C(C)C` [O-CHLOROACETYLCARBAMOYLFUMAGILLOL], the IC50 [6] is reported as “Not Active”.

For `CO[C@@H]1C(=O)CC[C@]2(CO2)[C@@]1(O)[C@@]1(C)O[C@@H]1CC=C(C)C` [OVALICIN], the IC50 [6] was “Not Active”.

Reference: ChEMBL document CHEMBL1152347, “A selective account of effective paradigms and significant outcomes in the discovery of inspirational marine natural products” (J Nat Prod, 2009)
